Consider twelve compounds from ChEMBL document CHEMBL4007430, “Synthesis and Cytostatic and Antiviral Profiling of Thieno-Fused 7-Deazapurine Ribonucleosides” (J Med Chem, 2017).

The subject of one series is MRC5. Description: Cytotoxicity against human MRC5 cells assessed as cell growth inhibition after 72 hrs by MTS assay. Format: cell-based. Conditions: MRC5, 72 h. An outline of the steps: (§1)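 Cells were exposed to compound for 3 days, then stained with MTS as a quantitative metabolic read-out. IC50 is the concentration that inhibits cell growth by 50%.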
(In general: Formazan colour is commonly taken as a measure of viable cells.)

In the next series the test system is A549. The series can be described thus: Cytotoxicity against human A549 cells assessed as cell growth inhibition after 72 hrs by MTS assay. It is filed as functional, cell-based. The note with it: A549, 72 h. Summed up: as §1
A short description of series [1]: Cytotoxicity against human K562-TAX cells assessed as cell growth inhibition after 72 hrs by MTS assay. Format: functional, cell-based. Summed up: as §1
A further series relates to K562. Description: Cytotoxicity against human K562 cells assessed as cell growth inhibition after 72 hrs by MTS assay. Conditions: K562, 72 h. Format: functional, cell-based. An outline of the steps:
as §1

In the next series the test system is HeLa S3. Description: Cytotoxicity against human HeLaS3 cells assessed as reduction in cell viability after 72 hrs by XTT assay. It is filed as functional, cell-based. The note with it: HeLa S3, 72 h. An outline of the steps:
(§2)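 Cells were incubated with compound for 3 days. Viability was then measured with the XTT tetrazolium assay.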

Another series has as its system CCRF-CEM. Description: Cytotoxicity against human CCRF-CEM cells assessed as cell growth inhibition after 72 hrs by MTS assay.
Series [2] has as its system HCT-116. The series can be described thus: Cytotoxicity against human HCT116 cells assessed as cell growth inhibition after 72 hrs by MTS assay. Format: functional, cell-based. The note with it: HCT-116, 72 h. An outline of the steps:
as §1

Series [3] in a line: Cytotoxicity against mrp-1/mdr-1 overexpressing human CEM-DNR-bulk cells assessed as cell growth inhibition after 72 hrs by MTS assay. Format: functional, cell-based. Summed up: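 Cells were exposed to compound for 3 days, then stained with MTS as a quantitative metabolic read-out.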
For another series, the system named is HL-60. Description: Cytotoxicity against human HL60 cells assessed as reduction in cell viability after 72 hrs by XTT assay. It is filed as functional, cell-based. Conditions: HL-60, 72 h. An outline of the steps: as §2
Series [4] has as its system HCT-116. The series can be described thus: Cytotoxicity against p53 deficient human HCT116 cells assessed as cell growth inhibition after 72 hrs by MTS assay. Format: functional, cell-based. The note with it: HCT-116, 72 h. Summed up:
as §1

Another series concerns U2OS. The series can be described thus: Cytotoxicity against human U2OS cells assessed as cell growth inhibition after 72 hrs by MTS assay. Format: functional, cell-based.
In another series the test system is BJ. The series can be described thus: Cytotoxicity against human BJ cells assessed as cell growth inhibition after 72 hrs by MTS assay. Format: cell-based. An outline of the steps: as §1
The subject of a further series is HepG2. Description: Cytotoxicity against human HepG2 cells assessed as reduction in cell viability after 72 hrs by XTT assay. The note with it: HepG2, 72 h. Format: functional, cell-based. An outline of the steps:
as §2

Series [5] deals with Hepatitis C virus. The series can be described thus: Anti-HCV activity against Hepatitis C virus genotype 2a infected in human Huh7 replicon cells after 96 hrs by luciferase reporter gene assay. The note with it: Huh-7, 96 h. Format: functional, cell-based, Hepacivirus hominis. Background: In antiviral work, replicon cells carry a viral genome segment that copies itself.
Series [6] relates to Hepatitis C virus. The series can be described thus: Anti-HCV activity against Hepatitis C virus genotype 1b infected in human Huh7 replicon cells after 96 hrs by luciferase reporter gene assay. Format: functional, cell-based, Hepacivirus hominis. Conditions: Huh-7, 96 h.
A short description of series [7]: Cytotoxicity against human HuH7 cells. Format: cell-based, Huh-7.

pEC50, pIC50: −log10 of the molar value. A value given as a limit tells only on which side of the number the result lay.

As a reminder, the pIC50 is −log10 of the IC50, conventionally taken in molar units. In general, pEC50 refers to the EC50 on a negative log10 scale, so that one unit is a factor of ten. High values mean a low EC50, low ones a high EC50. In general, CC50 refers to the concentration that lowers cell viability or growth by half.

`CN(C)c1ncnc2c1c1ccsc1n2[C@@H]1O[C@H](CO)[C@@H](O)[C@H]1O`: the pIC50 (with MRC5; with A549; in series [1]; in the series with K562; in the series with HeLa S3; in the series with CCRF-CEM) was less than 4.30 throughout. Besides, the pIC50 (with HCT-116 [2]; in series [3]; with HL-60; with HCT-116 [4]; with U2OS; with BJ) was less than 4.30 each time. The pIC50 in the series on HepG2 was less than 4.30.

For the compound `OC[C@H]1O[C@@H](n2c3ccsc3c3c(-c4ccco4)ncnc32)[C@H](O)[C@@H]1O`, the pIC50 (in the series with MRC5; in the series with A549; in series [1]; in the series with K562; in the series on HeLa S3; in the series with CCRF-CEM) was less than 4.30 throughout. Further, the pIC50 (in the series on HCT-116 [2]; in series [3]; in the series on HL-60; in the series on HCT-116 [4]; in the series with U2OS; in the series with BJ) was less than 4.30 throughout. The pIC50 in the series on HepG2 was less than 4.30.

Take `Nc1ncnc2c1c1sccc1n2[C@@H]1O[C@H](CO)[C@@H](O)[C@H]1O`: the pIC50 is 4.52 with MRC5; 4.92 in the series on A549; 5.37 in series [1]; 5.21 with K562; 5.81 with HeLa S3; 5.21 in the series on CCRF-CEM. For the same compound, the pIC50 in the series on HCT-116 [2] is 5.27; in series [3] it was 4.82; with HL-60, 6.51; with HCT-116 [4], 5.36; in the series on U2OS it was 5.60; with BJ, 4.78. Also, in the series on HepG2, the pIC50 is 6.25. Besides, the pEC50 in the series on Hepatitis C virus [5] was 4.87; with Hepatitis C virus [6], 5.30. This compound also came in with a cytotoxic concentration (CC50) in series [7] of 16.4 to 17.2 µM.

With `OC[C@H]1O[C@@H](n2c3ccsc3c3c(-c4cc5ccccc5o4)ncnc32)[C@H](O)[C@@H]1O`, the pIC50 is 4.49 in the series with MRC5; 4.67 with A549; 4.75 in series [1]; 4.81 in the series on K562; 4.61 with HeLa S3; 5.16 in the series with CCRF-CEM. For the same compound, the pIC50 is 4.79 in the series with HCT-116 [2]; 4.84 in [3]; 5.62 in the series on HL-60; 4.91 with HCT-116 [4]; 4.73 in the series with U2OS; 4.64 with BJ. The pIC50 in the series with HepG2 is 5.37. Besides, the negative-log EC50 (pEC50) is 4.86 in the series with Hepatitis C virus [5] and 5.68 in the series on Hepatitis C virus [6]. Also, the CC50 in series [7] was in the range of 19.6 to 26.6 µM.

In the case of `OC[C@H]1O[C@@H](n2c3ncnc(-c4ccoc4)c3c3ccsc32)[C@H](O)[C@@H]1O`, the pIC50 (in the series with MRC5; with A549; in series [1]; in the series with K562; in the series with HeLa S3; in the series on CCRF-CEM) was less than 4.30 in each case. For the same compound, the pIC50 (with HCT-116 [2]; in series [3]; in the series with HL-60; with HCT-116 [4]; in the series on U2OS; in the series on BJ) was less than 4.30 each time. Further, the pIC50 in the series with HepG2 is less than 4.30.

Regarding `OC[C@H]1O[C@@H](n2c3ccsc3c3c(-c4ccoc4)ncnc32)[C@H](O)[C@@H]1O`, the negative-log IC50 (pIC50) was less than 4.30 in the series with MRC5; less than 4.30 with A549; less than 4.30 in series [1]; less than 4.30 with K562; less than 4.30 in the series on HeLa S3; 5.44 in the series with CCRF-CEM. In addition, the negative logarithm of the IC50 (pIC50) was less than 4.30 in the series on HCT-116 [2]; less than 4.30 in series [3]; less than 4.30 with HL-60; less than 4.30 in the series with HCT-116 [4]; less than 4.30 in the series on U2OS; 4.49 with BJ. Moreover, the negative logarithm of the IC50 (pIC50) in the series with HepG2 is less than 4.30.

In the case of `Nc1ncnc2c1c1ccsc1n2[C@@H]1O[C@H](CO)[C@@H](O)[C@H]1O`, the pIC50 in the series on MRC5 is less than 4.30; in the series on A549, 4.52; in series [1] it was 6.09; with K562, 4.44; in the series on HeLa S3, less than 4.30; in the series on CCRF-CEM it was 6.52. Further, the pIC50 in the series on HCT-116 [2] was 4.33; in [3] it was 4.39; in the series with HL-60, 6.02; in the series on HCT-116 [4] it was 4.96; with U2OS, 6.29; with BJ, 5.96. Besides, the negative logarithm of the IC50 (pIC50) in the series on HepG2 was 5.84. The pEC50 is less than 4.35 with Hepatitis C virus [5] and 4.76 with Hepatitis C virus [6]. Moreover, the CC50 in series [7] was greater than 44.4 µM.

Turning to `OC[C@H]1O[C@@H](n2c3ncnc(-c4cc5ccccc5o4)c3c3ccsc32)[C@H](O)[C@@H]1O`, the negative-log IC50 (pIC50) was 4.43 in the series with MRC5; less than 4.30 in the series with A549; 4.83 in series [1]; 4.53 in the series on K562; less than 4.30 with HeLa S3; 4.80 in the series on CCRF-CEM. Further, the pIC50 with HCT-116 [2] was 4.33; in series [3] it was 4.69; in the series with HL-60, less than 4.30; with HCT-116 [4], less than 4.30; with U2OS, 4.48; in the series with BJ, 4.43. In the series on HepG2, the pIC50 was less than 4.30. For the same compound, the negative-log EC50 (pEC50) in the series on Hepatitis C virus [5] was 4.85; with Hepatitis C virus [6] it was 5.69. The same compound came in with a CC50 in series [7] greater than 44.4 µM.

Consider `CN(C)c1ncnc2c1c1sccc1n2[C@@H]1O[C@H](CO)[C@@H](O)[C@H]1O`, for which the pIC50 is less than 4.30 with MRC5; less than 4.30 in the series on A549; less than 4.30 in series [1]; less than 4.30 with K562; less than 4.30 with HeLa S3; 4.32 in the series with CCRF-CEM. Moreover, the pIC50 (in the series with HCT-116 [2]; in series [3]; in the series with HL-60; in the series with HCT-116 [4]; in the series on U2OS; in the series on BJ) was less than 4.30 in each case. The pIC50 in the series on HepG2 was less than 4.30.

As for `CC(C)C(=O)OC[C@H]1O[C@@H](n2ccc(N)nc2=O)[C@](C)(F)[C@@H]1OC(=O)C(C)C` [MERICITABINE], the 50% cytotoxic concentration (CC50) in series [7] is greater than 44.4 µM.

As for `Nc1ccn([C@@H]2O[C@H](CO)[C@@H](O)C2(F)F)c(=O)n1` [GEMCITABINE], the pIC50 with MRC5 and with BJ was less than 4.30 throughout.

For the compound `OC[C@H]1O[C@@H](n2c3ncnc(-c4ccco4)c3c3ccsc32)[C@H](O)[C@@H]1O`, the pIC50 (with MRC5; with A549; in series [1]; in the series on K562; in the series with HeLa S3; in the series with CCRF-CEM) was less than 4.30 in each case. Moreover, the pIC50 (in the series on HCT-116 [2]; in series [3]; with HL-60; with HCT-116 [4]; in the series with U2OS; with BJ) was less than 4.30 in each case. Also, the pIC50 with HepG2 is less than 4.30.
